Several values for one entry are separate records, joined by “and”; a condition that tells them apart may be missing. Equal values may be shown once. Marks after values point to notes of the source that are not given here.
What was measured:
[1] = system: kynurenine and tryptophan in the plasma; experiment: phase I trial: plasma kynurenine and tryptophan; format: in vivo, human
Summary of the method: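 In this open-label dose-escalation study, patients received the test compound orally twice daily (100–800 mg, three per cohort, 28-day cycles). Plasma was collected on cycle 1 day 1 and day 15 (predose and 1, 2, 4 and 6 h postdose), day 8 (predose), and cycle 2 day 1 (predose and 2 h). Kynurenine and tryptophan were quantified by LC-MS/MS, ratios were calculated, and values were normalized to baseline.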

[2] = target: IDO1 (Homo sapiens, UniProt P14902); experiment: IDO1 activity in ex vivo LPS-stimulated whole blood from M4112-treated patients
Sequence of IDO1 (P14902 whole entry): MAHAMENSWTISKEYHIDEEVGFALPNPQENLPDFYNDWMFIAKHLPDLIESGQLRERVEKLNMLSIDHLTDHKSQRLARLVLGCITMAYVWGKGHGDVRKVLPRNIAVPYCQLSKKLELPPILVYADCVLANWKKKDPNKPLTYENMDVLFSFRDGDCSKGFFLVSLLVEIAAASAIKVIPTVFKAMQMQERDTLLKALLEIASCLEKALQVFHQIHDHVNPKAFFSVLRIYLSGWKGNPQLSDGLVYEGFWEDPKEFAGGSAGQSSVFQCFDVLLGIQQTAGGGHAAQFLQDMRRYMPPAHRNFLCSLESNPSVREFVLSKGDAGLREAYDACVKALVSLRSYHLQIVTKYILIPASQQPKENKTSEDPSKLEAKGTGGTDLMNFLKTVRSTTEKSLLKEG

[3] = system: advanced solid tumors; experiment: phase I trial: preliminary antitumor activity; format: in vivo, human
Summary of the method: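 Patients with advanced solid tumors received twice-daily oral doses in 28-day cycles. CT or MRI was done at baseline and within 7 days before day 1 of cycles 3, 5 and 7, then every three cycles. The investigator assessed objective response, best overall response, disease control and progression-free survival per RECIST 1.1. Binary endpoints used exact Clopper-Pearson 95% CI and PFS used Kaplan-Meier.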

[4] = target: tumor IDO1 (Mus musculus, UniProt P28776); format: in vivo; conditions: MC38 tumor-bearing mice; 30, 75 or 200 mg/kg
Sequence of tumor IDO1 (P28776 whole entry): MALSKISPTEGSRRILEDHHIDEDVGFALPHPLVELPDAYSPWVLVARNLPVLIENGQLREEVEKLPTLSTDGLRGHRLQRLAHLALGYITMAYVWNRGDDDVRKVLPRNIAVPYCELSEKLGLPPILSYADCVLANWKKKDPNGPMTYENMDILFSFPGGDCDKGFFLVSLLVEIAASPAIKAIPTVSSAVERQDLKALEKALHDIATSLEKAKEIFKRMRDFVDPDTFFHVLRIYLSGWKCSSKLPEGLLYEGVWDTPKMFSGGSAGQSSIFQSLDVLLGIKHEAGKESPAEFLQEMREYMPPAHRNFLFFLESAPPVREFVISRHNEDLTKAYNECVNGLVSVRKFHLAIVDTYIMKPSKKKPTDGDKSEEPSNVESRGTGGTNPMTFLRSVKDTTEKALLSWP
Summary of the method: (§1)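 Female adult C57BL/6 mice were inoculated subcutaneously with 0.5×10^6 IDO1-expressing MC38 colon carcinoma cells. At average tumor volumes of about 200–250 mm3 they received a single oral dose of the test compound (30, 75 or 200 mg/kg) or vehicle. Plasma, liver and tumor were sampled at 1, 2, 4, 8 and 24 h. Drug, kynurenine and tryptophan were measured by LC-MS/MS, and the kynurenine:tryptophan ratio was derived. Data are mean±SEM.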

[5] = phase I trial: plasma pharmacokinetics; format: in vivo, human
Summary of the method: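 Patients were dosed orally twice daily. Blood was sampled on cycle 1 days 1 and 15 (predose and 0.5, 1, 2, 3, 4, 6 and 8 h postdose), on day 8 (predose), and on cycle 2 day 1 (predose and 2 h). Plasma drug levels were measured by LC-MS/MS. Non-compartmental analysis gave Cmax, tmax and AUC0–8, dose-normalized values, predose concentrations and day 15/day 1 accumulation. Dose proportionality was tested with a power model.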

[6] = M4112 levels in plasma, liver and tumor of mice bearing MC38 tumors; format: in vivo; conditions: MC38 tumor-bearing mice
Summary of the method: as §1

[7] = 100 to 600 mg two times per day, day 15
[8] = Cycle 1, day 1, 100 mg two times per day, n=3, geometric mean (CV%)
[9] = Cycle 1, day 1, 200 mg two times per day, n=3, geometric mean (CV%)
[10] = Cycle 1, day 1, 400 mg two times per day, n=3, geometric mean (CV%)
[11] = Cycle 1, day 1, 600 mg two times per day, n=3, geometric mean (CV%)
[12] = Cycle 1, day 1, 800 mg two times per day, n=3, geometric mean (CV%)
[13] = Cycle 1, day 8, 100 mg two times per day, n=3, geometric mean (CV%)
[14] = Cycle 1, day 8, 200 mg two times per day, n=3, geometric mean (CV%)
[15] = Cycle 1, day 8, 400 mg two times per day, n=3, geometric mean (CV%)
[16] = Cycle 1, day 8, 600 mg two times per day, n=3, geometric mean (CV%)
[17] = Cycle 1, day 8, 800 mg two times per day, n=3, geometric mean (CV%)
[18] = Cycle 1, day 15, 100 mg two times per day, n=3, geometric mean (CV%)
[19] = Cycle 1, day 15, 200 mg two times per day, n=3, geometric mean (CV%)
[20] = Cycle 1, day 15, 400 mg two times per day, n=3, geometric mean (CV%)
[21] = Cycle 1, day 15, 600 mg two times per day, n=3, geometric mean (CV%)
[22] = Cycle 1, day 15, 800 mg two times per day, n=1, individual value
[23] = Cycle 2, day 1, 100 mg two times per day, n=3, geometric mean (CV%)
[24] = Cycle 2, day 1, 200 mg two times per day, n=2, individual values
[25] = Cycle 2, day 1, 400 mg two times per day, n=3, geometric mean (CV%)
[26] = Cycle 2, day 1, 600 mg two times per day, n=2, individual values
[27] = Cycle 2, day 1, 800 mg two times per day, n=1, individual value

NS(=O)(=O)[C@H]1CC[C@](F)(CC[C@H]2c3ccccc3-c3cncn32)CC1 [M4112]
plasma kynurenine:tryptophan ratio ([1]; cycle 1 day 1, after 6 hours): decrease
decrease in plasma kynurenine levels ([1]; day 1 of cycle 1, up to 6 hours after the first dose, all dose levels): 12%–35
plasma tryptophan levels ([1]; day 1 of cycle 1, 200 mg two times per day and above): increased
plasma kynurenine levels ([1]; day 15 of cycle 1): returned to at least baseline levels
IDO1 activity inhibited ([2]; 800 mg two times per day, throughout the dosing interval): Approximately 90%
IDO1 inhibition in ex vivo stimulated blood ([2]; across all doses tested): rapid onset of IDO1 inhibition
time of maximum IDO1 inhibition ([2]; post-M4112 administration): 1 to 4 h
dose dependence of IDO1 inhibition ([2]; steady state): trend toward dose-dependent IDO1 inhibition
best overall response stable disease, patients ([3]; 9 of 15 patients): 60.0%
median progression-free survival ([3]; 15 patients): 3.7 months
objective responses ([3]; 15 patients): no objective responses
kynurenine:tryptophan ratio in the liver and plasma [4]: dose-dependent reduction
increase of mean exposure with dose [5, 7]: greater than dose-proportional
slope estimate of dose proportionality (power model) [5, 7]: 1.46–1.67
accumulation / autoinduction following two times per day dosing ([5]; 100–600 mg dose range): no appreciable accumulation or evidence of autoinduction
AUC0–8 [5, 8]: 3550 (14.4) ngxh/mL
AUC0–8/dose [5, 8]: 35.5 (14.4) ngxh/mL/mg
Cmax [5, 8]: 806 (9.9) ng/mL
Cmax/dose [5, 8]: 8.06 (9.9) ng/mL/mg
tmax ([5]; Cycle 1, day 1, 100 mg two times per day, n=3, median (min, max)): 1.08 (1.08, 2.12) hours
AUC0–8 [5, 9]: 8740 (13.6) ngxh/mL
AUC0–8/dose [5, 9]: 43.7 (13.6) ngxh/mL/mg
Cmax [5, 9]: 2110 (13.6) ng/mL
Cmax/dose [5, 9]: 10.5 (13.6) ng/mL/mg
tmax ([5]; Cycle 1, day 1, 200 mg two times per day, n=3, median (min, max)): 2.10 (2.07, 3.08) hours
AUC0–8 [5, 10]: 27,700 (21.4) ngxh/mL
AUC0–8/dose [5, 10]: 69.1 (21.4) ngxh/mL/mg
Cmax [5, 10]: 7670 (39.6) ng/mL
Cmax/dose [5, 10]: 19.2 (39.6) ng/mL/mg
tmax ([5]; Cycle 1, day 1, 400 mg two times per day, n=3, median (min, max)): 1.08 (1.07, 1.08) hours
AUC0–8 [5, 11]: 50,400 (7.7) ngxh/mL
AUC0–8/dose [5, 11]: 84.0 (7.7) ngxh/mL/mg
Cmax [5, 11]: 11,700 (24.6) ng/mL
Cmax/dose [5, 11]: 19.6 (24.6) ng/mL/mg
tmax ([5]; Cycle 1, day 1, 600 mg two times per day, n=3, median (min, max)): 1.00 (0.97, 1.07) hours
AUC0–8 [5, 12]: 14,600 (85.1) ngxh/mL
AUC0–8/dose [5, 12]: 18.2 (85.1) ngxh/mL/mg
Cmax [5, 12]: 2770 (83.6) ng/mL
Cmax/dose [5, 12]: 3.47 (83.6) ng/mL/mg
tmax ([5]; Cycle 1, day 1, 800 mg two times per day, n=3, median (min, max)): 2.08 (2.07, 4.12) hours
Cpre [5, 13]: 156 (58.2) ng/mL
Cpre/dose [5, 13]: 1.56 (58.2) ng/mL/mg
Cpre [5, 14]: 96.5 (85.0) ng/mL
Cpre/dose [5, 14]: 0.482 (85.0) ng/mL/mg
Cpre [5, 15]: 1240 (51.6) ng/mL
Cpre/dose [5, 15]: 3.11 (51.6) ng/mL/mg
Cpre [5, 16]: 4410 (54.5) ng/mL
Cpre/dose [5, 16]: 7.35 (54.5) ng/mL/mg
Cpre [5, 17]: 5200 (105.4) ng/mL
Cpre/dose [5, 17]: 6.50 (105.4) ng/mL/mg
AUC0–8 [5, 18]: 4790 (25.4) ngxh/mL
AUC0–8/dose [5, 18]: 47.9 (25.4) ngxh/mL/mg
Cmax [5, 18]: 975 (34.9) ng/mL
Cmax/dose [5, 18]: 9.75 (34.9) ng/mL/mg
Cpre [5, 18]: 221 (20.5) ng/mL
Cpre/dose [5, 18]: 2.21 (20.5) ng/mL/mg
tmax ([5]; Cycle 1, day 15, 100 mg two times per day, n=3, median (min, max)): 3.08 (2.12, 4.13) hour
AUC0–8 [5, 19]: 7580 (11.5) ngxh/mL
AUC0–8/dose [5, 19]: 37.9 (11.5) ngxh/mL/mg
Cmax [5, 19]: 1720 (20.5) ng/mL
Cmax/dose [5, 19]: 8.58 (20.5) ng/mL/mg
Cpre [5, 19]: 199 (53.9) ng/mL
Cpre/dose [5, 19]: 0.997 (53.9) ng/mL/mg
tmax ([5]; Cycle 1, day 15, 200 mg two times per day, n=3, median (min, max)): 2.10 (1.00, 6.08) hour
AUC0–8 [5, 20]: 31,500 (28.8) ngxh/mL
AUC0–8/dose [5, 20]: 78.8 (28.8) ngxh/mL/mg
Cmax [5, 20]: 6560 (27.4) ng/mL
Cmax/dose [5, 20]: 16.4 (27.4) ng/mL/mg
Cpre [5, 20]: 1630 (45.7) ng/mL
Cpre/dose [5, 20]: 4.08 (45.7) ng/mL/mg
tmax ([5]; Cycle 1, day 15, 400 mg two times per day, n=3, median (min, max)): 1.08 (0.50, 3.00) hour
AUC0–8 [5, 21]: 59,500 (12.7) ngxh/mL
AUC0–8/dose [5, 21]: 99.2 (12.7) ngxh/mL/mg
Cmax [5, 21]: 12,100 (2.2) ng/mL
Cmax/dose [5, 21]: 20.2 (2.2) ng/mL/mg
Cpre [5, 21]: 3380 (42.4) ng/mL
Cpre/dose [5, 21]: 5.63 (42.4) ng/mL/mg
tmax ([5]; Cycle 1, day 15, 600 mg two times per day, n=3, median (min, max)): 1.03 (0.93, 2.17) hour
AUC0–8 [5, 22]: 93,200† ngxh/mL
AUC0–8/dose [5, 22]: 116† ngxh/mL/mg
Cmax [5, 22]: 21,100† ng/mL
Cmax/dose [5, 22]: 26.4† ng/mL/mg
Cpre [5, 22]: 9810† ng/mL
Cpre/dose [5, 22]: 12.3† ng/mL/mg
tmax [5, 22]: 2.00† hour
Cpre [5, 23]: 128 (67.7) ng/mL
Cpre/dose [5, 23]: 1.28 (67.7) ng/mL/mg
Cpre [5, 24]: 83.3 ng/mL and 85.2 ng/mL
Cpre/dose [5, 24]: 0.417 ng/mL/mg and 0.426 ng/mL/mg
Cpre [5, 25]: 957 (72.1) ng/mL
Cpre/dose [5, 25]: 2.39 (72.1) ng/mL/mg
Cpre [5, 26]: 1910 ng/mL and 2560 ng/mL
Cpre/dose [5, 26]: 3.18 ng/mL/mg and 4.27 ng/mL/mg
Cpre [5, 27]: 8560† ng/mL
Cpre/dose [5, 27]: 10.7† ng/mL/mg
tmax ([5]; across all dose levels on both days 1 and 15, approximately): 1 to 3 h
M4112 exposure of the 800 mg two times per day cohort ([5]; cycle 1, day 1): initially lower than that of the other dose groups
exposure to M4112 in the liver compared with both the plasma and the tumor [6]: approximately 10 fold
concentration of M4112 in the tumor by 24 hours post-treatment ([6]; single oral dose): decreased to baseline levels
time at which the concentration of M4112 in the tumor peaked ([6]; single oral dose 30, 75 or 200 mg/kg, post-treatment): 1 to 2 h

From article PMC7449315 (Journal for Immunotherapy of Cancer, 2020)
